Experiments:
[1] = target: Nucleotide-binding oligomerization domain-containing protein 2 (Homo sapiens, UniProt Q9HC29); experiment: Antagonist activity at human NOD2 expressed in HEK-Blue cells assessed as inhibition of MDP-stimulated cell activation at 10 uM preincubated for 3 hrs followed by MDP addition measured after 20 hrs by SEAP reporter gene assay; type: cell-based
How it was run: (§1)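 HEK-Blue hNOD1 or hNOD2 cells preincubated with compound 3 h, then stimulated 20 h with C12-iE-DAP 50 ng/mL (NOD1) or MDP 100 ng/mL (NOD2); SEAP in supernatant quantified. Primary screen at 10 μM, hits repeated in triplicate; IC50 from dose-response, mean ± SD (n = 3), only for compounds reaching ≥50% inhibition at the screening concentration.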

[2] = target: T1, Nucleotide-binding oligomerization domain-containing protein 1 (Homo sapiens) (UniProt Q9Y239); experiment: Antagonist activity at human NOD1 expressed in HEK-Blue cells assessed as inhibition of C12-iE-DAP-stimulated cell activation at 10 uM preincubated for 3 hrs followed by C12-iE-DAP addition measured after 20 hrs by SEAP reporter gene assay; type: cell-based; how it was run: as §1
T1 sequence (whole entry): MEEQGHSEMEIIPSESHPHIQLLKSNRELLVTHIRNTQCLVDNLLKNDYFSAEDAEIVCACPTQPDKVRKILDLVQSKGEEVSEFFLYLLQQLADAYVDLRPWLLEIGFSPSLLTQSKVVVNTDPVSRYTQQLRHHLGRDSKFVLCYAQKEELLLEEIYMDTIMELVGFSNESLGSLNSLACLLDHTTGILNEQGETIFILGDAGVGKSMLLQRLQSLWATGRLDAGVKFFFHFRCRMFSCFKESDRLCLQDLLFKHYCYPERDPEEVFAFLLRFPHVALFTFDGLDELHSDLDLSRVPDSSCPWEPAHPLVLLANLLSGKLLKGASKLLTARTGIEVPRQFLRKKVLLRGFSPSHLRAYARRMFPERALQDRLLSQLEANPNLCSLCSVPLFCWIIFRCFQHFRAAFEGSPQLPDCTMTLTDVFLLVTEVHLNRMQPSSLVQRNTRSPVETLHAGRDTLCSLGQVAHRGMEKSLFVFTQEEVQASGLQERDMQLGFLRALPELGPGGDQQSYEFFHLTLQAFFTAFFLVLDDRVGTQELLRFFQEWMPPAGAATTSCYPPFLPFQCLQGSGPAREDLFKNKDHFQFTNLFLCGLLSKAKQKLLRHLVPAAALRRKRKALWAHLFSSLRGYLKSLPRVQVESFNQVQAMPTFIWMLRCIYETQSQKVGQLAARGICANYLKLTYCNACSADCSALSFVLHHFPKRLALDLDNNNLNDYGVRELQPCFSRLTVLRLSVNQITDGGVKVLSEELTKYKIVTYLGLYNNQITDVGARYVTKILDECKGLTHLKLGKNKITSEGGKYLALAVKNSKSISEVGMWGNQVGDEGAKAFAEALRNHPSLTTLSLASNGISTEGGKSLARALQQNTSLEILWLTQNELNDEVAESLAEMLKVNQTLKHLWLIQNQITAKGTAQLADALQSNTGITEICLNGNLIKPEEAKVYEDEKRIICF

Sequence of Nucleotide-binding oligomerization domain-containing protein 2 (Q9HC29 whole entry, the tested form may be a part): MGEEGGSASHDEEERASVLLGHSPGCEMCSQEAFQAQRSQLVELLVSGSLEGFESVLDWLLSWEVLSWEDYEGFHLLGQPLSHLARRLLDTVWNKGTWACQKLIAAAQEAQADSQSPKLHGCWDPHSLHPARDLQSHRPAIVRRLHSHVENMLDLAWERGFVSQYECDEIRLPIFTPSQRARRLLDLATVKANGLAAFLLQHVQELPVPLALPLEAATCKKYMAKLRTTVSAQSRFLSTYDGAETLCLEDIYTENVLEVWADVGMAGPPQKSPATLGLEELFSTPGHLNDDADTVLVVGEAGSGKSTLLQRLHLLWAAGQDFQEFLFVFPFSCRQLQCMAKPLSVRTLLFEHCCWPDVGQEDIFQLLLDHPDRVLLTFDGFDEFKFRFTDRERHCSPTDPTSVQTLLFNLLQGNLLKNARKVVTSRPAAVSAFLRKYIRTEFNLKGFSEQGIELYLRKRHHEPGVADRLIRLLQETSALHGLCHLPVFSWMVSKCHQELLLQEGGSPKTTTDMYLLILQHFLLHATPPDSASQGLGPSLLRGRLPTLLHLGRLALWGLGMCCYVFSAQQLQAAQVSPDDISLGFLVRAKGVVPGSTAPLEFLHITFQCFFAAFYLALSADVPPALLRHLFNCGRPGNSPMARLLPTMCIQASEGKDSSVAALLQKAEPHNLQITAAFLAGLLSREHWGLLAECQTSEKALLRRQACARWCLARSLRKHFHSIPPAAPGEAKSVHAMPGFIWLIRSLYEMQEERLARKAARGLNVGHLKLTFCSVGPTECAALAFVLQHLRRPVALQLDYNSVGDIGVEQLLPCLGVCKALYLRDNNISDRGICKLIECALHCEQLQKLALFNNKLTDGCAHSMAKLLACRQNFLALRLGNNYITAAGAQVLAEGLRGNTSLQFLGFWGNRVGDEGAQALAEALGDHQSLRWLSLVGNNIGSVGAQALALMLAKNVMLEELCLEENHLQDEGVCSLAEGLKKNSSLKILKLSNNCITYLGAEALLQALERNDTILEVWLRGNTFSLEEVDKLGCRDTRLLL

SMILES	inhibition [1]	inhibition [2]
COC(=O)CC[C@H]1NC(=O)c2cc(Oc3ccccc3)c(NC(=O)Nc3ccc(F)cc3)cc2NC1=O	0.22%	-9.85%
CCN(CC)C(=O)CC[C@H]1NC(=O)c2cc(Oc3cccc4ccccc34)c(NC(=O)/C=C\c3ccc(F)cc3Cl)cc2NC1=O	1.94%	–
Cc1ccc(Oc2cc3c(cc2NC(=O)C2CC2)NC(=O)[C@@H](CCC(=O)O)NC3=O)cc1C	-3.78%	–
CCN(CC)C(=O)CC[C@@H]1C(=O)Nc2cc(Cl)ccc2C(=O)N1C	-7.53%	–
CCN(CC)C(=O)CC[C@@H]1C(=O)N(CC2CC2)c2cc(Cl)ccc2C(=O)N1C	1.38%	-8.85%
NC(=O)CC[C@H]1NC(=O)c2cc(Oc3cccc4ccccc34)c(NC(=O)C3CC3)cc2NC1=O	28.7%	41.6%
CCCCCCCCCCCCNC(=O)CC[C@H]1NC(=O)c2cc(N3CCOCC3)c(NC(=O)C3CC3)cc2NC1=O	7.9%	-0.69%
CCCCCCCCCN1C(=O)[C@@H](CCC(=O)N2CCOCC2)N(C)C(=O)c2ccc(Cl)cc21	17.8%	29.7%
CCCCN(CCCC)c1cc2c(cc1NC(C)=O)NC(=O)[C@@H](CCC(=O)OC)NC2=O	-7.93%	-6.29%
COC(=O)CCC1NC(=O)c2cc(Cl)ccc2N(C)C1=O (stereo unspecified)	1.87%	–
CCCCN(CCCC)c1cc2c(cc1NC(=O)/C=C/c1ccc(F)cc1Cl)NC(=O)[C@@H](CCC(=O)OC)NC2=O	60.8%	76.5%
COC(=O)CC[C@H]1NC(=O)c2cc(Oc3ccc(C)c(C)c3)c(NC(=O)COCc3ccccc3)cc2NC1=O	54.4%	73.8%
NC(=O)CC[C@H]1NC(=O)c2cc(Oc3cccc4ccccc34)c(NC(=O)/C=C\c3ccc(F)cc3Cl)cc2NC1=O	54.8%	70.6%
CCCCCCCCCN1C(=O)[C@@H](CCC(N)=O)N(C)C(=O)c2ccc(Cl)cc21	29.5%	22%
CCCCCCCCCCCCNCC(=O)Nc1cc2c(cc1Oc1cccc(N(C)C)c1)C(=O)N[C@H](CCC(=O)OC)C(=O)N2	-3.92%	7.37%
CN(C)c1cccc(Oc2cc3c(cc2NC(=O)COCc2ccccc2)NC(=O)[C@@H](CCC(N)=O)NC3=O)c1	3.93%	–
COC(=O)CC[C@H]1NC(=O)c2cc(OC)c(NC(=O)c3ccc4ccccc4c3)cc2NC1=O	76.6%	66.4%
CCN(CC)C(=O)CC[C@H]1NC(=O)c2cc(Cl)ccc2NC1=O	21.5%	-0.11%
CCCCCCCCCN1C(=O)[C@@H](CCC(=O)NCc2cccnc2)N(C)C(=O)c2ccc(Cl)cc21	30.9%	54.8%
CCCCCCCCCN1C(=O)[C@@H](CCC(=O)N[C@@H](C)C(N)=O)N(C)C(=O)c2ccc(Cl)cc21	27.7%	17%
COC(=O)CC[C@H]1NC(=O)c2cc(Cl)ccc2NC1=O	28.9%	38%
C=CC(=O)Nc1cc2c(cc1Oc1cccc(N(C)C)c1)C(=O)N[C@H](CCC(=O)OC)C(=O)N2	91.9%	82.1%
COC(=O)CC[C@H]1NC(=O)c2cc(Oc3ccc(C)c(C)c3)c(NC(=O)C3CC3)cc2NC1=O	-4.24%	-9.9%
COC(=O)CC[C@H]1NC(=O)c2cc(N3CCOCC3)c(NC(=O)C3CC3)cc2NC1=O	27%	6.82%
COC(=O)CCC1NC(=O)c2cc(Cl)ccc2N(CC2CC2)C1=O (stereo unspecified)	-2.7%	-3.06%
CCCCCCCNC(=O)CC[C@H]1NC(=O)c2cc(Cl)ccc2NC1=O	1.25%	-7.88%
COC(=O)CC[C@@H]1C(=O)Nc2cc(Cl)ccc2C(=O)N1C	-1.87%	–
CCN(CC)C(=O)CC[C@@H]1C(=O)N(CCC(C)C)c2cc(Cl)ccc2C(=O)N1C	–	-7.62%
O=C(CC[C@H]1NC(=O)c2cc(N3CCOCC3)c(NC(=O)C3CC3)cc2NC1=O)NCCC1=CCCCC1	-2.95%	–
COC(=O)CC[C@H]1NC(=O)c2cc(OC)c(NC(=O)c3cc(C(F)(F)F)cc(C(F)(F)F)c3)cc2NC1=O	-5.32%	–

— ChEMBL document CHEMBL4014339, “Discovery of 1,4-Benzodiazepine-2,5-dione (BZD) Derivatives as Dual Nucleotide Binding Oligomerization Domain Containing 1/2 (NOD1/NOD2) Antagonists Sensitizing Paclitaxel (PTX) To Suppress Lewis Lung Carcinoma (LLC) Growth in Vivo” (J Med Chem, 2017)
